Laboratory results from ChEMBL document CHEMBL1148546, “3-Arylpiperazinylethyl-1H-pyrrolo[2,3-d]pyrimidine-2,4(3H,7H)-dione derivatives as novel, high-affinity and selective alpha(1)-adrenoceptor ligands” (Bioorg Med Chem Lett, 2006).

Assays:
[1] = target: T1, 5-hydroxytryptamine receptor 1A (Homo sapiens, UniProt P08908); assay: Binding affinity to 5HT1A
T1 sequence (P08908 whole entry): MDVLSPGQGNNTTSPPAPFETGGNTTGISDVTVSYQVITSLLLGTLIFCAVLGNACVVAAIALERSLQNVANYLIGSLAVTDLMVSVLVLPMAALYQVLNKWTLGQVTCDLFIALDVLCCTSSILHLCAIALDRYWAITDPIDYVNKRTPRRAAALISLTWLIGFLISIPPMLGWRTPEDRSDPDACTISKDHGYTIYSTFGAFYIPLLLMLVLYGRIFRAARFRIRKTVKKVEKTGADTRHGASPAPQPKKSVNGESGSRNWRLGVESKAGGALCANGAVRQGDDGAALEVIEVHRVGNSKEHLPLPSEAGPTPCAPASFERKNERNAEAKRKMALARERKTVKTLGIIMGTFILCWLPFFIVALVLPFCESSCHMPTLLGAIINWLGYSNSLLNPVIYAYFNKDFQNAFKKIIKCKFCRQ

[2] = Selectivity for dopamine D2 over adrenergic alpha-1 receptor
Method in brief: (§1)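 Selectivity is the ratio of Ki at 5-HT1A, D1 or D2 to Ki at α1. Ki values are means (±SD) of three separate experiments.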

Homo sapiens [3] = organism: Homo sapiens; assay: Selectivity for dopamine D1 over adrenergic alpha-1 receptor; method in brief: as §1
Homo sapiens [4] = organism: Homo sapiens; assay: Selectivity for 5HT1A over adrenergic alpha-1 receptor; method in brief: as §1
D(2) dopamine receptor = D(2) dopamine receptor (Homo sapiens, UniProt P14416); assay: Binding affinity to dopamine D2 receptor
[5] = target: T2, Adrenergic receptor alpha-1 (Homo sapiens, UniProt P35348+P25100+P35368); assay: Binding affinity to adrenergic alpha-1 receptor; format: protein assay
T2 sequence (P35348 whole entry): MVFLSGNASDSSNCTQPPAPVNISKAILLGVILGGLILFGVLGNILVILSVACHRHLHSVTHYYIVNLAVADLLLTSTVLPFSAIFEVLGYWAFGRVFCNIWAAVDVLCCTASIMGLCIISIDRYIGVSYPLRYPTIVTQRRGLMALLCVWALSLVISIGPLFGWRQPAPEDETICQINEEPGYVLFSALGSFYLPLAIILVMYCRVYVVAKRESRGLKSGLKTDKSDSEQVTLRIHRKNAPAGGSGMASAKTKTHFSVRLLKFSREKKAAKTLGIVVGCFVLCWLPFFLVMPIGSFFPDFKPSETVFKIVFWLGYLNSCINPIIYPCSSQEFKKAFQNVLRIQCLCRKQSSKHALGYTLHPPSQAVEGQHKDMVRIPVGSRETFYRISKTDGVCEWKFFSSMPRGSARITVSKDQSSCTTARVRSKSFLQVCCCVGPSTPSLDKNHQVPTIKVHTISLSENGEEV
T2 sequence (P25100 whole entry): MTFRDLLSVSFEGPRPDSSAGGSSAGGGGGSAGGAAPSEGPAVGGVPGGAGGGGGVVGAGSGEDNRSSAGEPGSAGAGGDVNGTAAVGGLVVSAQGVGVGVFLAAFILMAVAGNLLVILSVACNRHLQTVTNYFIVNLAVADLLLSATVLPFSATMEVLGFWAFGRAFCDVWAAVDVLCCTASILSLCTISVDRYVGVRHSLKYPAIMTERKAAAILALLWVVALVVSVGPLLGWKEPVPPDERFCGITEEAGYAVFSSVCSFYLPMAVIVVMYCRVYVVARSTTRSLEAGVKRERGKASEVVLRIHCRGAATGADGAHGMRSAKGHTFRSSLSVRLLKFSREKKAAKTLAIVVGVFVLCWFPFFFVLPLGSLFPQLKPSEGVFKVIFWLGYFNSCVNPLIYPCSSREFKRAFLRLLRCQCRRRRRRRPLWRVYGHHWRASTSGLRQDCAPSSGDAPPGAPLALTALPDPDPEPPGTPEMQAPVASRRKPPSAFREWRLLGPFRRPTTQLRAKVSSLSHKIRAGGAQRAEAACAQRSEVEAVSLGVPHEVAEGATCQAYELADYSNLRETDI
T2 sequence (P35368 whole entry): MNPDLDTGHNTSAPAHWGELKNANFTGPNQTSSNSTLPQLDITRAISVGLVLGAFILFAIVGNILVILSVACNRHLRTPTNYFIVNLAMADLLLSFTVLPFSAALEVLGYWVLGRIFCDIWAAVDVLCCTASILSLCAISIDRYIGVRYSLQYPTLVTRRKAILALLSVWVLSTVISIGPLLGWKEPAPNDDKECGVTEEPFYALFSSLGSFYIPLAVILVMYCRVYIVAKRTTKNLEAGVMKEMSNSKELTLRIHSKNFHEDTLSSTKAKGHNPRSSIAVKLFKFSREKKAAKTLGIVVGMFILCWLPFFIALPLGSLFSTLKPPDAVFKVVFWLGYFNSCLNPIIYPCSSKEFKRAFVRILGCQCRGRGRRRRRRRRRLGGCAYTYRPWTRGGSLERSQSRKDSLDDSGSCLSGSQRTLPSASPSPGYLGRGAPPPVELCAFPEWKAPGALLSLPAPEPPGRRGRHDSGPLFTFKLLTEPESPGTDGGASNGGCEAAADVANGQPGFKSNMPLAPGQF

D(1A) dopamine receptor = D(1A) dopamine receptor (Homo sapiens, UniProt P21728); assay: Binding affinity to dopamine D1 receptor
Sequence of D(1A) dopamine receptor (P21728 whole entry): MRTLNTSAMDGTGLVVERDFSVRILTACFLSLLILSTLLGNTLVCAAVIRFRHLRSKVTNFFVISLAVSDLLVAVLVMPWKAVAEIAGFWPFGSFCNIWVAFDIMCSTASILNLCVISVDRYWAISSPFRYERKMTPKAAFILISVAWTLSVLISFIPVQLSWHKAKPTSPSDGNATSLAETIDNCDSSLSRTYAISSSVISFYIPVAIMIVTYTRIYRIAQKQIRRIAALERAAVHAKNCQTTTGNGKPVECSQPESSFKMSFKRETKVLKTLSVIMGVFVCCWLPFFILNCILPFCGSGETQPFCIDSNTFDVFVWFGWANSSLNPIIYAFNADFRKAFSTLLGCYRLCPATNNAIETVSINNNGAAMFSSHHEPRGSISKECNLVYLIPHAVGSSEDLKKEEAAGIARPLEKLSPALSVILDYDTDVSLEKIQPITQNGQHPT

Sequence of D(2) dopamine receptor (P14416 whole entry): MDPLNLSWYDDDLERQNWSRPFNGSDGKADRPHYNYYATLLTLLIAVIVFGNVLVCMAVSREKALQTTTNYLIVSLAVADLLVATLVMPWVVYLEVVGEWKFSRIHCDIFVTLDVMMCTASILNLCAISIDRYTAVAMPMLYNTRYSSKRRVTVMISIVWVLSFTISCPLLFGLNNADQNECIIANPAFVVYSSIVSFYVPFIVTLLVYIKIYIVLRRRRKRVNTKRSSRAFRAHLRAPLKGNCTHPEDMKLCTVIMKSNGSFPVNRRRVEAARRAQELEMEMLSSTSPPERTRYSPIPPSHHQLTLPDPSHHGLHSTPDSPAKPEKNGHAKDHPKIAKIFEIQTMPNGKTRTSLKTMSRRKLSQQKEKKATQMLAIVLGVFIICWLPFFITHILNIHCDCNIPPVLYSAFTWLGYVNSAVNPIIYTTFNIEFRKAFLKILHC

O=c1[nH]c2[nH]c(-c3ccccc3Cl)cc2c(=O)n1CCN1CCN(c2ccccc2Cl)CC1
Ki [1]: 64.9 nM | Ratio Ki [2]: 57 | Ratio Ki (Homo sapiens [3]): 90 | Ratio Ki (Homo sapiens [4]): 10 | Ki (D(2) dopamine receptor): 356 nM | Ki [5]: 6.28 nM | Ki (D(1A) dopamine receptor): 567 nM

Cc1ccccc1-c1cc2c(=O)n(CCN3CCN(c4ccccc4Cl)CC3)c(=O)[nH]c2[nH]1
Ki [1]: 1450 nM | Ratio Ki [2]: 224 | Ratio Ki (Homo sapiens [3]): 371 | Ratio Ki (Homo sapiens [4]): 518 | Ki (D(2) dopamine receptor): 627 nM | Ki [5]: 2.8 nM | Ki (D(1A) dopamine receptor): 1040 nM

COc1ccccc1-c1cc2c(=O)n(CCN3CCN(c4ccccc4Cl)CC3)c(=O)[nH]c2[nH]1
Ki [1]: 1030 nM | Ratio Ki [2]: 109 | Ratio Ki (Homo sapiens [3]): > 2500 | Ratio Ki (Homo sapiens [4]): 310 | Ki (D(2) dopamine receptor): 363 nM | Ki [5]: 3.32 nM | Ki (D(1A) dopamine receptor): 8550 nM

COc1ccccc1N1CCN(CCn2c(=O)[nH]c3[nH]c(-c4ccccc4C)cc3c2=O)CC1
Ki [1]: 295 nM | Ratio Ki (Homo sapiens [4]): 248 | Ki [5]: 1.19 nM

COc1ccccc1N1CCN(CCn2c(=O)[nH]c3[nH]c(-c4ccccc4)cc3c2=O)CC1
Ki [1]: 122 nM | Ratio Ki (Homo sapiens [4]): 61 | Ki [5]: 1.99 nM

O=c1[nH]c2[nH]c(-c3ccccc3)cc2c(=O)n1CCN1CCN(c2ccccc2Cl)CC1
Ki [1]: 1540 nM | Ratio Ki [2]: 29 | Ratio Ki (Homo sapiens [3]): 110 | Ratio Ki (Homo sapiens [4]): 327 | Ki (D(2) dopamine receptor): 137 nM | Ki [5]: 4.71 nM | Ki (D(1A) dopamine receptor): 516 nM

COc1ccc(-c2cc3c(=O)n(CCN4CCN(c5ccccc5OC)CC4)c(=O)[nH]c3[nH]2)cc1
Ki [1]: 113 nM | Ratio Ki (Homo sapiens [4]): 21 | Ki [5]: 5.47 nM

COc1ccccc1N1CCN(CCn2c(=O)[nH]c3[nH]c(-c4ccccc4Cl)cc3c2=O)CC1
Ki [1]: 19.1 nM | Ratio Ki (Homo sapiens [4]): 8.8 | Ki [5]: 2.18 nM

COc1ccccc1N1CCN(CCn2c(=O)[nH]c3[nH]c(-c4ccc(C)cc4)cc3c2=O)CC1
Ki [1]: 333 nM | Ratio Ki (Homo sapiens [4]): 67 | Ki [5]: 4.97 nM

COc1ccccc1-c1cc2c(=O)n(CCN3CCN(c4ccccc4OC)CC3)c(=O)[nH]c2[nH]1
Ki [1]: 157 nM | Ratio Ki (Homo sapiens [4]): 97 | Ki [5]: 1.63 nM

COc1ccccc1N1CCN(CCn2c(=O)[nH]c3[nH]c(-c4ccc(Cl)cc4)cc3c2=O)CC1
Ki [1]: 401 nM | Ratio Ki (Homo sapiens [4]): 98 | Ki [5]: 4.08 nM
